Test results: ChEMBL document CHEMBL2311425, “Histone deacetylase (HDAC) inhibitors with a novel connecting unit linker region reveal a selectivity profile for HDAC4 and HDAC5 with improved activity against chemoresistant cancer cells” (J Med Chem, 2013)
Active and inactive are the calls of the source. No cut-off for these calls is given here.

How the values were obtained:
Histone deacetylase [1] = assay: Inhibition of HDAC in human A2780 cells after 18 hrs by fluorescence assay; assay type: cell-based
Histone deacetylase [2] = assay: Inhibition of HDAC in cisplatin resistant human A2780 cells after 18 hrs by fluorescence assay; assay type: cell-based
[3] = system: A2780 CisR (Homo sapiens); assay: cells; conditions: 72 h
A2780 [4] = assay: Cytotoxicity against human A2780 cells after 72 hrs by MTT assay; assay type: functional, cell-based; conditions: A2780, 72 h
Histone deacetylase 1 = Histone deacetylase 1 (Homo sapiens, UniProt Q13547); assay: Inhibition of human HDAC1 by fluorescence assay
Histone deacetylase [5] = assay: Inhibition of HDAC in cisplatin resistant human KYSE-510 cells after 18 hrs by fluorescence assay; assay type: cell-based
Histone deacetylase 11 = target: T1, Histone deacetylase 11 (Homo sapiens, UniProt Q96DB2); assay: Inhibition of human HDAC11 by fluorescence assay
T1 sequence (Q96DB2 whole entry): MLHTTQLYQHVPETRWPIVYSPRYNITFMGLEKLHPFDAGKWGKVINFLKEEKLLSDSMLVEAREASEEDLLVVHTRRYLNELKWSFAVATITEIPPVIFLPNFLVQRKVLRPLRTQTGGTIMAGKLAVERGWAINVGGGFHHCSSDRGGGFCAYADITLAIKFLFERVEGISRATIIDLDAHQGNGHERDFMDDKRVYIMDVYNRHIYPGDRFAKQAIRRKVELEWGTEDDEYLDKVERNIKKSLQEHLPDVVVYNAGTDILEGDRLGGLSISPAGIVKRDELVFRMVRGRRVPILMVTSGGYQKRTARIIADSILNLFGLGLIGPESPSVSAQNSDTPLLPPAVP

KYSE-510 [6] = assay: Cytotoxicity against cisplatin resistant human KYSE-510 cells after 72 hrs by MTT assay; assay type: functional, cell-based; conditions: KYSE-510, 72 h
KYSE-510 [7] = assay: Cytotoxicity against cisplatin sensitive human KYSE-510 cells after 72 hrs by MTT assay; assay type: functional, cell-based; conditions: KYSE-510, 72 h
Histone deacetylase 2 = Histone deacetylase 2 (Homo sapiens, UniProt Q92769); assay: Inhibition of human HDAC2 by fluorescence assay
MDA-MB-231 [8] = assay: Cytotoxicity against cisplatin resistant human MDA-MB-231 cells after 72 hrs by MTT assay; assay type: functional, cell-based; conditions: MDA-MB-231, 72 h
Histone deacetylase 8 = target: T2, Histone deacetylase 8 (Homo sapiens, UniProt Q9BY41); assay: Inhibition of human HDAC8 by fluorescence assay
T2 sequence (Q9BY41 whole entry): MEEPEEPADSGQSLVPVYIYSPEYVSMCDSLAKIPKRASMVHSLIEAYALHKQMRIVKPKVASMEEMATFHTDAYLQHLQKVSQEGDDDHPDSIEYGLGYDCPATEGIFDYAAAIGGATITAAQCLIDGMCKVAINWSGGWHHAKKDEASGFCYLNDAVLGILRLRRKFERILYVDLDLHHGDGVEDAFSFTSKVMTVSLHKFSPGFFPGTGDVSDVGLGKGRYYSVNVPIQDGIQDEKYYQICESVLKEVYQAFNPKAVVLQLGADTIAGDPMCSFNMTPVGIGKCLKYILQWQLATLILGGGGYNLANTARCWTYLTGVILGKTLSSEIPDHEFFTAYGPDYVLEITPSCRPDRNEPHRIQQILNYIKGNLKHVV

[9] = target: T3, Protein deacetylase HDAC6 (Homo sapiens, UniProt Q9UBN7); assay: Inhibition of human HDAC6 by fluorescence assay
T3 sequence (Q9UBN7 whole entry): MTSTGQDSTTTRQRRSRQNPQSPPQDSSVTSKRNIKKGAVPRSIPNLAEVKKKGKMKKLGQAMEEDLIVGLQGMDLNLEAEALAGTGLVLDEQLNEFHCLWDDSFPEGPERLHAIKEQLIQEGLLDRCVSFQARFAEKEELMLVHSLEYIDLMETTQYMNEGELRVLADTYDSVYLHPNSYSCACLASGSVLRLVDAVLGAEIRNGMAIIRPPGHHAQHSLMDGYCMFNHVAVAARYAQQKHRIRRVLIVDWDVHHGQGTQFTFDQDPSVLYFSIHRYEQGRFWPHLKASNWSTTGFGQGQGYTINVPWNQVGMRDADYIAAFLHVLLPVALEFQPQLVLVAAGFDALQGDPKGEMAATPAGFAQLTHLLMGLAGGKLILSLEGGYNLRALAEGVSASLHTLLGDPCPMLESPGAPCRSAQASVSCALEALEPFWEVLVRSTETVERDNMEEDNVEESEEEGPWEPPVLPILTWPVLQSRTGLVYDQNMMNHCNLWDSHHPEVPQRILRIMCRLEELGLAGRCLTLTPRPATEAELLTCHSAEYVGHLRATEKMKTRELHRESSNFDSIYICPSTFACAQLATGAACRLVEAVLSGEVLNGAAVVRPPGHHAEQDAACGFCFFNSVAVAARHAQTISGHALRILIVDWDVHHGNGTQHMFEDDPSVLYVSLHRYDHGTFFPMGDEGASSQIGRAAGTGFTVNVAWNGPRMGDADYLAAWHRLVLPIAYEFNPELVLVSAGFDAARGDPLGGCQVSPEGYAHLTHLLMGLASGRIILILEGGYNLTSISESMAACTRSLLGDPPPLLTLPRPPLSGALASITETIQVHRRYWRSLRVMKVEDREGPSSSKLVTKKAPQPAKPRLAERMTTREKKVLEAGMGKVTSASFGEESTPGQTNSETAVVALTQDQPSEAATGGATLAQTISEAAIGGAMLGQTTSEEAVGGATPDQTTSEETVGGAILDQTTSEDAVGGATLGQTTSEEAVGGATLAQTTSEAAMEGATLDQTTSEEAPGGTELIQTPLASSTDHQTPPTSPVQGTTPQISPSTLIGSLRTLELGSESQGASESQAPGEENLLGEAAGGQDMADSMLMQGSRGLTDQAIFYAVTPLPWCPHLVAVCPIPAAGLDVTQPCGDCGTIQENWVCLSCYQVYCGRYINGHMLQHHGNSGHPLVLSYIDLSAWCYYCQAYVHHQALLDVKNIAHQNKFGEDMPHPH

MDA-MB-231 [10] = assay: Cytotoxicity against cisplatin sensitive human MDA-MB-231 cells after 72 hrs by MTT assay; assay type: functional, cell-based; conditions: MDA-MB-231, 72 h
Summary of the method: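 MDA-MB-231 (parental), 10 000 cells/well, in DMEM with 15% FCS at 37 °C, 5% CO2. Compounds added 24 h after seeding for 72 h. MTT (5 mg/mL in PBS) was added, formazan dissolved in DMSO, absorbance read at 544 and 690 nm. IC50 from four-parameter logistic fit of ≥3 experiments in triplicate.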

Histone deacetylase [11] = assay: Inhibition of HDAC in cisplatin sensitive human KYSE-510 cells after 18 hrs by fluorescence assay; assay type: cell-based
Histone deacetylase [12] = assay: Inhibition of HDAC in cisplatin resistant human CAL27 cells after 18 hrs by fluorescence assay; assay type: cell-based; conditions: cal-27
CAL-27 [13] = assay: Cytotoxicity against cisplatin resistant human CAL27 cells after 72 hrs by MTT assay; assay type: functional, cell-based; conditions: CAL-27, 72 h
Histone deacetylase 5 = Histone deacetylase 5 (Homo sapiens, UniProt Q9UQL6); assay: Inhibition of human HDAC5 by fluorescence assay
Histone deacetylase 4 = Histone deacetylase 4 (Homo sapiens, UniProt P56524); assay: Inhibition of human HDAC4 by fluorescence assay
CAL-27 [14] = assay: Cytotoxicity against cisplatin sensitive human CAL27 cells after 72 hrs by MTT assay; assay type: functional, cell-based; conditions: CAL-27, 72 h
Histone deacetylase [15] = assay: Inhibition of HDAC in cisplatin sensitive human MDA-MB-231 cells after 18 hrs by fluorescence assay; assay type: cell-based
Histone deacetylase [16] = assay: Inhibition of HDAC in cisplatin sensitive human CAL27 cells after 18 hrs by fluorescence assay; assay type: cell-based; conditions: cal-27
Histone deacetylase [17] = assay: Inhibition of HDAC in cisplatin resistant human MDA-MB-231 cells after 18 hrs by fluorescence assay; assay type: cell-based
A2780 [18] = assay: Cytotoxicity against human A2780 cells up to 100 uM after 72 hrs by MTT assay; assay type: functional, cell-based
Summary of the method: (§1)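 A2780 or its cisplatin-resistant subclone A2780CisR, seeded 5000 cells/well, grown in RPMI 1640 with 10% FCS at 37 °C, 5% CO2. Compound exposure began 24 h after seeding and lasted 72 h. MTT (5 mg/mL in PBS) was added, formazan dissolved in DMSO, absorbance read at 544 and 690 nm. IC50 from four-parameter logistic fit, ≥3 experiments in triplicate.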

A2780 [19] = assay: Cytotoxicity against cisplatin resistant human A2780 cells up to 100 uM after 72 hrs by MTT assay; assay type: functional, cell-based; summary of the method: as §1

Sequence of Histone deacetylase 5 (Q9UQL6 whole entry): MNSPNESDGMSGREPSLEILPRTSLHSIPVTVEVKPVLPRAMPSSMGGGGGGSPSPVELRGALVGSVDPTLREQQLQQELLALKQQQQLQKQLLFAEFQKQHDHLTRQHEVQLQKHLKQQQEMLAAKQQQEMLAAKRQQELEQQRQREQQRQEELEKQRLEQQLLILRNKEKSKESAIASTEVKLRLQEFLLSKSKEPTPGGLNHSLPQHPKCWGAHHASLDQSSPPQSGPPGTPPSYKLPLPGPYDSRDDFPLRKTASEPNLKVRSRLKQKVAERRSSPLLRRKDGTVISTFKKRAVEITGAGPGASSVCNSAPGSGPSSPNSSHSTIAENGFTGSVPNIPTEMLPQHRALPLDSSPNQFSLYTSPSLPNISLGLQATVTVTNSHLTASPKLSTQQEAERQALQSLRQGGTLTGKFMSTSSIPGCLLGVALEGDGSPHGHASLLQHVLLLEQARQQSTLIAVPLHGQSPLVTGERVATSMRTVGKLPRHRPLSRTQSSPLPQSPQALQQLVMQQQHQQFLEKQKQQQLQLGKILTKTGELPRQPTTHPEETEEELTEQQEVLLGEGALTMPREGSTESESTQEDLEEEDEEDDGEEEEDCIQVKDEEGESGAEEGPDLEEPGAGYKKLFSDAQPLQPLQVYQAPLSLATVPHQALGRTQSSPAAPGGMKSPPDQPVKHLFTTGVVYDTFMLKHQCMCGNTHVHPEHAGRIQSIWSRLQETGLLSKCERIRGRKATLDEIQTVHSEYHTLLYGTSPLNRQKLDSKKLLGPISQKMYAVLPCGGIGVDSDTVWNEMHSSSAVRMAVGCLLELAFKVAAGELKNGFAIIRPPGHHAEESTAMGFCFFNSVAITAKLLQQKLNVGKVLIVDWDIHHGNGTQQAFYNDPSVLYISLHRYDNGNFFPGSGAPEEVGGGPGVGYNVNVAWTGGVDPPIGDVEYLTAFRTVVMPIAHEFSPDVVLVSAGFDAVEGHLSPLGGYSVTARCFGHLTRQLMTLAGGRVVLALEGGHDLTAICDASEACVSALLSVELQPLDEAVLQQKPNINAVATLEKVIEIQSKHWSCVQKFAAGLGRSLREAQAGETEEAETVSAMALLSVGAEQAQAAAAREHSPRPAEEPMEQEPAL
Sequence of Histone deacetylase 4 (P56524 whole entry): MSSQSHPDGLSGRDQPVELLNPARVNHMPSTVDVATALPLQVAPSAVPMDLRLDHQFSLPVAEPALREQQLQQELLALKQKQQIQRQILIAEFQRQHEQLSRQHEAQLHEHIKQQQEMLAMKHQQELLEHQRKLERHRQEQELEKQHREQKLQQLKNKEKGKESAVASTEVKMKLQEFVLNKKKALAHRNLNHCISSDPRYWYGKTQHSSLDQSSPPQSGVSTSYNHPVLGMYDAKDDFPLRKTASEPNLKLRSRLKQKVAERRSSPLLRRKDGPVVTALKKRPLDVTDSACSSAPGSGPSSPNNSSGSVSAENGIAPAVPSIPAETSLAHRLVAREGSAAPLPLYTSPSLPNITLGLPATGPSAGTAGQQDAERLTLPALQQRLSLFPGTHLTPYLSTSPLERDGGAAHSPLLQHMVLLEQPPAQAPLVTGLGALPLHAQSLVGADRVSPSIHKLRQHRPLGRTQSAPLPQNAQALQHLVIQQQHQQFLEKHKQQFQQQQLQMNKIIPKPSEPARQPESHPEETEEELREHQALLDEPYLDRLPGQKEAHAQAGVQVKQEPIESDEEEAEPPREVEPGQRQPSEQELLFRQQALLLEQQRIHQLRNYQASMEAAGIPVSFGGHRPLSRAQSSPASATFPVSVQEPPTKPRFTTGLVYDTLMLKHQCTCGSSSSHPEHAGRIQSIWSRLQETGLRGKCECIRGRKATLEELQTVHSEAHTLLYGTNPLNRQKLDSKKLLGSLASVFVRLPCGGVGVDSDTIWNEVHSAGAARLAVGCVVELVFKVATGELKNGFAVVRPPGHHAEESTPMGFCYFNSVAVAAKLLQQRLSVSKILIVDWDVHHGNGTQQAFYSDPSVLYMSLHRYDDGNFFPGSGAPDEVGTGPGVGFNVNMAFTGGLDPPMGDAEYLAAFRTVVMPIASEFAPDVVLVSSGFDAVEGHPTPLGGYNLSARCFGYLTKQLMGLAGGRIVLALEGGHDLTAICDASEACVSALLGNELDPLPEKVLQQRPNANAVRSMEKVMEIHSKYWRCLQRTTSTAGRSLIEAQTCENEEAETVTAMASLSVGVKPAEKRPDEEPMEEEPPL
Sequence of Histone deacetylase 1 (Q13547 whole entry): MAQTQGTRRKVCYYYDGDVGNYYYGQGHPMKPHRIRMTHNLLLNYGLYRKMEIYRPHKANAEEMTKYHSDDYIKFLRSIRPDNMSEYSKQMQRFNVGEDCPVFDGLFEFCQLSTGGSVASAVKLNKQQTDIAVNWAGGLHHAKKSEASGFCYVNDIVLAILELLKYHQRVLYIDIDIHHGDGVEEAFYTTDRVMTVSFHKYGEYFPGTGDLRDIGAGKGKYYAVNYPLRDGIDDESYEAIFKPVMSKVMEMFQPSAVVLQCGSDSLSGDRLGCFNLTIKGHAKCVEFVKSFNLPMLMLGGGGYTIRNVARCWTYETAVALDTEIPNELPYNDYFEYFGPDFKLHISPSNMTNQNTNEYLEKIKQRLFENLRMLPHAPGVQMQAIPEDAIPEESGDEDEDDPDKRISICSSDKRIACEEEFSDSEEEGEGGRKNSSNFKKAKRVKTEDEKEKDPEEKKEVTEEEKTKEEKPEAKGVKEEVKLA
Sequence of Histone deacetylase 2 (Q92769 whole entry): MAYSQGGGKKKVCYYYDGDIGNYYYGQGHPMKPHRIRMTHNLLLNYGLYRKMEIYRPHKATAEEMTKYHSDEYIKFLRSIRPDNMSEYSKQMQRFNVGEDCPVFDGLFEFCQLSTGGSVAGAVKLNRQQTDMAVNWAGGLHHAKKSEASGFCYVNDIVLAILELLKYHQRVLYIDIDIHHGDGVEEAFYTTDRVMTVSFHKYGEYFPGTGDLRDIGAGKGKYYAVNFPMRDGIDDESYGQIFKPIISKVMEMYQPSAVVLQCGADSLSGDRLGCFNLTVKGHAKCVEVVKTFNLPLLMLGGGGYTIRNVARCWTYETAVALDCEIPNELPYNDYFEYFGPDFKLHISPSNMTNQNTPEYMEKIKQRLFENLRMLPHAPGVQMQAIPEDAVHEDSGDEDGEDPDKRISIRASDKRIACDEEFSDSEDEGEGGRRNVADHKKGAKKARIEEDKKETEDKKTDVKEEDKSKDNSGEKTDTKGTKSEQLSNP

| Structure (SMILES) | IC50 (Histone deacetylase [1]) [µM] | IC50 (Histone deacetylase [2]) [µM] | IC50 [3] [µM] | IC50 (A2780 [4]) [µM] | further results |
| --- | --- | --- | --- | --- | --- |
| O=C(CCCCCONC(=O)Nc1cccc2ccccc12)NO | 1.06 | 0.9 | 7.87 | 7.63 | – |
| O=C(CCCCCONC(=O)Nc1cnc2ccccc2c1)NO | 1.07 | 0.85 | 11.6 | 10.8 | – |
| O=C(CCCCCONC(=O)c1ccc(C(F)(F)F)cc1)NO | 2.09 | 1.95 | 30.8 | 9.53 | – |
| O=C(O)CCCCCONC(=O)Nc1ccccc1 | > 100 | > 100 | 72.5 | 23.5 | – |
| O=C(O)CCCCCONC(=O)Nc1ccc(F)cc1 | > 100 | > 100 | 73.1 | 67.8 | – |
| CC(C)(C)c1ccc(NC(=O)NOCCCCCC(=O)NO)cc1 | 1.41 | 1.32 | 8.8 | 6.34 | – |
| CN(O)C(=O)CCCCCONC(=O)Nc1ccccc1 | > 100 | > 100 | > 100 | 87.9 | – |
| Cc1ccccc1NC(=O)NOCCCCCC(=O)NO | 11.7 | 8.86 | 30.1 | 23 | – |
| CC(C)c1ccc(C(=O)NOCCCCCC(=O)NO)cc1 | 0.6 | 0.5 | 4.96 | 4.13 | – |
| COc1ccc(NC(=O)NOCCCCCC(=O)NO)cc1 | 6.64 | 5.73 | 18.2 | 10.3 | – |
| Cc1cccc(NC(=O)NOCCCCCC(=O)NO)c1 | 7.63 | 5.38 | 8.12 | 8.33 | – |
| O=C(CCCCONC(=O)Nc1ccccc1)NO | 15.2 | 16.6 | 35.2 | 62.6 | – |
| Cc1ccc(NC(=O)NOCCCCCC(=O)NO)cc1 | 1.45 | 1.43 | 10.2 | 8.05 | – |
| O=C(CCCCCONC(=O)NNc1ccccc1)NO | 5.86 | 4.95 | 42.4 | 34.9 | – |
| CC(C)c1ccc(NC(=O)NOCCCCCC(=O)NO)cc1 | 2.86 | 2.05 | 58.8 | 27.1 | – |
| Cc1cccc(C(=O)NOCCCCCC(=O)NO)c1 | 1.58 | 0.9 | 2.25 | 2.1 | IC50 (Histone deacetylase 1): 0.341 µM; IC50 (Histone deacetylase [5]): 1.13 µM; IC50 (Histone deacetylase 11): 2.14 µM; IC50 (KYSE-510 [6]): 8.21 µM; IC50 (KYSE-510 [7]): 8.19 µM; IC50 (Histone deacetylase 2): 1.39 µM; IC50 (MDA-MB-231 [8]): 3.81 µM; IC50 (Histone deacetylase 8): 1.04 µM; IC50 [9]: 0.0269 µM; IC50 (MDA-MB-231 [10]): 2.79 µM; IC50 (Histone deacetylase [11]): 2.62 µM; IC50 (Histone deacetylase [12]): 0.88 µM; IC50 (CAL-27 [13]): 3.72 µM; IC50 (Histone deacetylase 5): 0.00231 µM; IC50 (Histone deacetylase 4): 0.0163 µM; IC50 (CAL-27 [14]): 2.97 µM; IC50 (Histone deacetylase [15]): 1.41 µM; IC50 (Histone deacetylase [16]): 1 µM; IC50 (Histone deacetylase [17]): 1.28 µM |
| Cc1ccccc1C(=O)NOCCCCCC(=O)NO | 17.1 | 15.4 | 33.8 | 25.6 | – |
| CC(/C=C/C(=O)NO)=C\[C@@H](C)C(=O)c1ccc(N(C)C)cc1 [TRICHOSTATIN] | – | – | 0.22 | 0.29 | – |
| Cc1ccc(NC(=O)NOCCCCCC(=O)O)cc1 | – | – | > 100 | > 100 | Activity (A2780 [18]): inactive; Activity (A2780 [19]): inactive |
| O=C(CCCCCONC(=O)Nc1ccc(F)cc1)NO | 2.04 | 1.66 | 9.34 | 9.05 | – |
| COc1ccc(NC(=O)NOCCCCCC(=O)O)cc1 | – | – | > 100 | > 100 | Activity (A2780 [18]): inactive; Activity (A2780 [19]): inactive |
| O=C(CCCCCONC(=O)c1ccc(F)cc1)NO | 2.57 | 2 | 60.3 | 16.4 | – |
| O=C(CCCCCONC(=O)Nc1ccccc1)Nc1ccccc1O | 34 | 43.9 | 84.6 | 35 | – |
| O=C(O)CCCCCONC(=O)Nc1cccc2ccccc12 | – | – | > 100 | > 100 | Activity (A2780 [18]): inactive; Activity (A2780 [19]): inactive |
| O=C(CCCCCONC(=O)Nc1ccccc1)NO | 1.7 | 1.71 | 5.47 | 8.47 | – |
| O=C(CCCCCONC(=O)c1ccccc1)NO | 1.58 | 1.26 | 5.72 | 8.33 | – |
| Cc1cc(C)cc(NC(=O)NOCCCCCC(=O)NO)c1 | 5.27 | 4.64 | 5.11 | 2.43 | – |
| Cc1ccc(C(=O)NOCCCCCC(=O)NO)cc1 | 4.21 | 3.46 | 5 | 4.09 | – |
| Nc1ccccc1NC(=O)CCCCCONC(=O)Nc1ccccc1 | 34 | 43.9 | 86.9 | 62.5 | – |
